The results in this text go back to ChEMBL document CHEMBL4837188, “Identification of Novel Tricyclic Benzo[1,3]oxazinyloxazolidinones as Potent Antibacterial Agents with Excellent Pharmacokinetic Profiles against Drug-Resistant Pathogens” (J Med Chem, 2021).

≈ marks a conversion by molar mass, not a printed value.

Data set [1] concerns Staphylococcus aureus. The data set is described as follows: Antibacterial activity against Staphylococcus aureus ATCC 29213 assessed as inhibition of bacterial growth incubated for 18 hrs by broth microdilution method. The class given is functional. The method, boiled down:
(§1)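 Broth microdilution in 96-well plates. Media: cation-adjusted Mueller−Hinton broth for S. aureus, brain heart infusion for VRE, Mueller−Hinton broth for the other strains. Incubated at 37 °C for 18 h, then A600 read. Percent growth inhibition calculated against 1% DMSO vehicle.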

The subject of data set [2] is Mycobacterium tuberculosis. Briefly: Antitubercular activity against Mycobacterium tuberculosis H37Rv assessed as inhibition of bacterial growth incubated for 7 days by MABA. The class given is functional. Conditions: Mycobacterium tuberculosis, H37Rv, 168 h, time 7 day; read-out: MIC. The method, boiled down:
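Microplate alamar blue assay. H37Rv or clinical isolates were grown to late log phase in 7H9 broth with glycerol, Tween 80 and ADC, then 2 × 10⁵ CFU added to two-fold dilutions. Final range 32–0.5 μg/mL, lowered to 2–0.016 μg/mL for active compounds. 37 °C, 7 days, then alamar blue 16 h. Fluorescence 530/590 nm. MIC is the lowest concentration giving ≥90% reduction; INH and RFP were controls.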

Data set [3] is described as follows: Metabolic stability in pooled human liver microsomes assessed as substrate remaining in presence of NADPH incubated for 30 mins by LC-MS analysis. The class given is ADME, Microsome. Conditions: read-out: Stabilty. In outline: (§2)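 Microsomes from male CD-1 mouse or pooled human, 1 mg/mL protein in 0.05 M phosphate buffer pH 7.4. Compound at final 0.1 μM with DMSO cosolvent. Incubated at 37 °C with 1 mM NADPH, or with buffer in place of NADPH. Sampled at 0 and 30 min and quenched with acetonitrile. LC−MS measurement; substrate remaining at 30 min normalized to time zero.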

The nature of data set [4]: AUC (0 to infinity) in BALB/c mouse at 10 mg/kg, po measured upto 24 hrs by LC-MS/MS analysis. Conditions: in vivo. The class given is ADME, organism-based. Also noted: route oral, dose 10 mg/kg, time <=24. In outline:
(§3)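 Female BALB/c mice, 16−21 g, three per route. Oral dosing at 10 mg/kg as a 5 mg/mL suspension in 0.5% carboxymethyl cellulose. IV dosing at 1 mg/kg as a 1 mg/mL solution in 10% DMSO/50% PEG400/40% water. Blood sampled 15 min to 24 h after oral dosing and 5 min to 24 h after iv. LC/MS/MS quantification in ESI positive mode. Noncompartmental analysis; F = (AUCpo×dose_iv)/(AUCiv×dose_po)×100%.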

A short description of data set [5]: Oral bioavailability in BALB/c mouse at 10 mg/kg measured upto 24 hrs by LC-MS/MS analysis. The class given is ADME, organism-based. Conditions: in vivo. In outline:
as §3

Data set [6] is described as follows: Metabolic stability in pooled human liver microsomes incubated for 30 mins by LC-MS analysis. The class given is ADME, Microsome. Conditions: read-out: Stabilty. In outline:
as §2

For the next data set, the system named is Bacillus subtilis. Briefly: Antibacterial activity against Bacillus subtilis 168 assessed as inhibition of bacterial growth incubated for 18 hrs by broth microdilution method. The class given is functional. The method, boiled down: as §1
Data set [7] in a line: Elimination half life in BALB/c mouse at 10 mg/kg, po measured upto 24 hrs by LC-MS/MS analysis. The class given is ADME, organism-based. Conditions: in vivo, read-out: beta t1/2 (converted). In outline: as §3
A short description of data set [8]: Tmax in BALB/c mouse at 10 mg/kg, po measured upto 24 hrs by LC-MS/MS analysis. The class given is ADME, organism-based. The following applies: in vivo. The method, boiled down:
as §3

Data set [9] concerns the target T1, Amine oxidase [flavin-containing] A (Homo sapiens, UniProt P21397).
T1 sequence (P21397 whole entry): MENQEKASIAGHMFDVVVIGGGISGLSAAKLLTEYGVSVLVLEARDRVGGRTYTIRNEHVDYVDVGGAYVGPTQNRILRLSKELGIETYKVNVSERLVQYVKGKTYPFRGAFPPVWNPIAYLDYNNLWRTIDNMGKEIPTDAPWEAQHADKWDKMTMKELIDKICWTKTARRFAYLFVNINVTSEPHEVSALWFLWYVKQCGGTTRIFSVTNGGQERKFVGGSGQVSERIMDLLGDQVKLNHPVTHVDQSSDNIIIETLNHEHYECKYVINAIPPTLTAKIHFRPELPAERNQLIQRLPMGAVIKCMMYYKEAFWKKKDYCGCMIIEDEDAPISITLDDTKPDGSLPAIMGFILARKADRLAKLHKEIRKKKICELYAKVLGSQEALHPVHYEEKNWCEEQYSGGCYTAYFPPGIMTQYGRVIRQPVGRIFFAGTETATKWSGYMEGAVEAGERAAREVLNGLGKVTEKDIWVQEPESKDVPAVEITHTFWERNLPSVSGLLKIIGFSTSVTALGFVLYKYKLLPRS
Briefly: Inhibition of MAO-A (unknown origin) using kynuramine as substrate preincubated for 5 mins with substrate followed by enzyme addition and measured after 15 mins by LC-MS/MS analysis. The method, boiled down: (§4)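 Recombinant MAO-A (0.01 mg/mL working solution) or MAO-B (0.04 mg/mL working solution) in phosphate buffer. Kynuramine 40 μM working solution. Compound or DMSO preincubated with substrate for 5 min at 37 °C; enzyme then added and incubated 15 min at 37 °C. Reaction quenched. Product 4-hydroxyquinoline (printed as 4-hydroxyquinolinol) measured by LC−MS/MS. Six concentrations in 4-fold dilutions; IC50 from % inhibition versus vehicle.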

A further data set concerns Staphylococcus capitis. The data set is described as follows: Antibacterial activity against linezolid resistant Staphylococcus capitis assessed as bacterial growth inhibition after 18 hrs by broth microdilution method. The class given is functional.
Another data set concerns Enterococcus faecium. Briefly: Antibacterial activity against linezolid resistant Enterococcus faecium 13549 assessed as bacterial growth inhibition after 18 hrs by broth microdilution method. The class given is functional.
Data set [10] deals with T2, Amine oxidase [flavin-containing] B (Homo sapiens, UniProt P27338).
T2 sequence (P27338 whole entry): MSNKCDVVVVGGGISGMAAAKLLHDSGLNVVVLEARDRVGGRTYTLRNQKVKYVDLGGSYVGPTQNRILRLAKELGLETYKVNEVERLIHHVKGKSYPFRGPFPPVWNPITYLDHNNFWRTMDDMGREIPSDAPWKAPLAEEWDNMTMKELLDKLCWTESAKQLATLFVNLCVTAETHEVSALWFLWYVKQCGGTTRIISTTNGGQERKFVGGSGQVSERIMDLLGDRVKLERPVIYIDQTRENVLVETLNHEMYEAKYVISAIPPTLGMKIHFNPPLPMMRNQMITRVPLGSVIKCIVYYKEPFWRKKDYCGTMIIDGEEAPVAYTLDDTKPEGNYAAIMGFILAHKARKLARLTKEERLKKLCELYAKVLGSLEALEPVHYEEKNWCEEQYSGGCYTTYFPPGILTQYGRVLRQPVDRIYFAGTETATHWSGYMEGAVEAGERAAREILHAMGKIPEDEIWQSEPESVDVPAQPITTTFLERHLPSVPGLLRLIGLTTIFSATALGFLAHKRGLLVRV
The data set is described as follows: Inhibition of MAO-B (unknown origin) using kynuramine as substrate preincubated for 5 mins with substrate followed by enzyme addition and measured after 15 mins by LC-MS/MS analysis. In outline:
as §4

Data set [11] in a line: MRT (0 to infinity) in BALB/c mouse at 1 mg/kg, iv measured upto 24 hrs by LC-MS/MS analysis. Conditions: in vivo. The class given is ADME, organism-based. The method, boiled down: as §3
A short description of data set [12]: AUC (0 to t) in BALB/c mouse at 10 mg/kg, po measured upto 24 hrs by LC-MS/MS analysis. More on the design: route oral, dose 10 mg/kg, time <=24. Conditions: in vivo. The class given is ADME, organism-based. The method, boiled down:
as §3

Data set [13] has as its system Staphylococcus aureus. Briefly: Antibacterial activity against methicillin resistant Staphylococcus aureus assessed as bacterial growth inhibition after 18 hrs by broth microdilution method. The class given is functional.
Data set [14] is described as follows: Cmax in BALB/c mouse at 10 mg/kg, po measured upto 24 hrs by LC-MS/MS analysis. The class given is ADME, organism-based. More on the design: route oral, dose 10 mg/kg, time <=24. Conditions: in vivo. In outline:
as §3

For `CC(=O)NC[C@@H]1OC(=O)N2Cc3cc(-c4ccc(C#N)nc4)c(F)cc3O[C@@H]12`, the MIC in the data set with Staphylococcus aureus [1] is 0.125 µg/mL (≈ 0.327 µM); in [2], 0.4 µg/mL (≈ 1.05 µM); with Bacillus subtilis it was 0.125 µg/mL (≈ 0.327 µM); with Staphylococcus capitis, 2 µg/mL (≈ 5.23 µM); in the data set with Enterococcus faecium, 2 µg/mL (≈ 5.23 µM); in the data set with Staphylococcus aureus [13], 0.25 µg/mL (≈ 0.654 µM). Further, the remaining at 0.5 h in data set [3] amounted to 118%; in data set [6] it was 106%. This compound showed an AUC(0-inf) in [4] of 78700 ng·h/mL. In data set [5], the bioavailability was 128%. In data set [7], the half-life is 3.76 h. In addition, the Tmax in data set [8] was 1.33 h. For the same compound, the IC50 was more than 50 µM in [9] and 6.07 µM in data set [10]. Further, in [11], the mean residence time MRT inf was found to be 4.71 h. In [12], this compound registered an exposure AUC(0-t) at 24 h of 77600 ng·h/mL. The same compound showed a Cmax in data set [14] of 10300 ng/mL.
